As usually defined, the IC50 is the concentration needed to halve the response being measured.

Bounds are passed on as bounds.

IC50 and CC50 data for 28 compounds are collected here from ChEMBL document CHEMBL1165851, “Synthesis and inhibitory evaluation of cyclohexen-2-yl- and cyclohexyl-substituted phenols and quinones to endothelial cell and cancer cells” (Eur J Med Chem, 2010).

One data set deals with A549. In words: Antiproliferative activity human A549 cells after 96 hrs by MTT assay.
The test system of another data set is MCF7. In words: Antiproliferative activity human MCF7 cells after 96 hrs by MTT assay. A general note: Formazan colour is commonly taken as a measure of viable cells.
The next data set concerns HUVEC. In words: Antiproliferative activity HUVEC after 96 hrs by MTT assay.
For the next data set, the system named is Bel-7402. In words: Antiproliferative activity human Bel7402 cells after 96 hrs by MTT assay.
Data set [1] is described as follows: Antiproliferative activity human CCC-HPF1 cells after 20 hrs by MTT assay. It is filed as cell-based. The following applies: ccc-hpf1, 96 h, in the assay text read “96 hrs” for “20 hrs”. In outline: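 HUVECs isolated from fresh umbilical cords and used at passages 3–8, grown in EGM-2. A549 and Bel-7402 in RPMI 1640; MCF-7 and ccc-HPF-1 in DMEM; all at 37 °C, 5% CO2. Seeded 1000 (HUVEC, Bel-7402), 1500 (MCF-7, ccc-HPF-1) or 2000 (A549) cells/well and left 20 h. Compound then added from PBS dilutions (final DMSO 0.1%), triplicate, 96 h. Readout MTT viability; IC50/CC50 from viability versus concentration.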

The mark [2] stands for this setting: Homo sapiens, A549, 96 h, read-out: IC50.
Setting [3] is: Homo sapiens, MCF7, 96 h, read-out: IC50.
[4] abbreviates: Homo sapiens, HUVEC, 96 h, read-out: IC50.
[5] abbreviates: Homo sapiens, Bel-7402, 96 h, read-out: IC50.

Consider `CC(C)(C)c1cc(O)cc(C2C=CCCC2)c1O` (stereo not given), for which the IC50 in the data set with A549 (setting [2]) was no less than 50 µM; in the data set on MCF7 (setting [3]), no less than 50 µM; in the data set with HUVEC (setting [4]) it was 11.6 µM; with Bel-7402 (setting [5]), no less than 50 µM.

As to `CC1=CC(=O)C(C2C=CCCC2)=CC1=O` (stereo not given), the IC50 is 30.9 µM in the data set on A549 (setting [2]), no less than 50 µM in the data set on MCF7 (setting [3]), 9.1 µM with HUVEC (setting [4]) and no less than 50 µM in the data set on Bel-7402 (setting [5]).

`CC(C)(C)C1=CC(=O)C(C2CCCCC2)=CC1=O`: the concentration for half-maximal inhibition (IC50) in the data set on A549 (setting [2]) is no less than 50 µM; in the data set with MCF7 (setting [3]) it was no less than 50 µM; in the data set on HUVEC (setting [4]) it was 6 µM; in the data set with Bel-7402 (setting [5]), no less than 50 µM.

For `CC(=O)O[C@H]1C(=O)[C@@]2(C)[C@H]([C@H](OC(=O)c3ccccc3)[C@]3(O)C[C@H](OC(=O)[C@H](O)[C@@H](NC(=O)c4ccccc4)c4ccccc4)C(C)=C1C3(C)C)[C@]1(OC(C)=O)CO[C@@H]1C[C@@H]2O` [PACLITAXEL], the IC50 in the data set with A549 (setting [2]) worked out at 0.0049 µM.

Regarding `Cc1cc(O)c(C2C=CCCC2)c(O)c1` (stereo not given), the IC50 result in the data set with A549 (a549), in the data set on MCF7 (mcf7), in the data set with HUVEC (huvec) and in the data set with Bel-7402 (bel-7402) was “Not Active” each time. The CC50 result in data set [1] was “Not Active”.

`Cc1cc(O)c2c(c1)OC1CCCCC21` (stereo not given): the IC50 entry in the data set with A549 (a549), in the data set with MCF7 (mcf7), in the data set on HUVEC (huvec) and in the data set on Bel-7402 (bel-7402) was “Not Active” each time. In addition, the CC50 result in data set [1] is recorded as “Not Active”.

Take `Oc1cc(C2CCCCC2)c(O)cc1C1CCCCC1`: the IC50 in the data set with A549 (setting [2]) is no less than 50 µM; in the data set with MCF7 (setting [3]) it was no less than 50 µM; in the data set on HUVEC (setting [4]) it was 8.2 µM; in the data set on Bel-7402 (setting [5]), no less than 50 µM.

`O=C1C=C(C2C=CCCC2)C(=O)c2ccccc21` (stereo not given): the IC50 turned out to be 31.8 µM with A549 (setting [2]), 40.2 µM in the data set on MCF7 (setting [3]), 26.7 µM in the data set with HUVEC (setting [4]) and 31.2 µM in the data set with Bel-7402 (setting [5]).

As to `CC(C)(C)C1=CC(=O)C(C2C=CCCC2)=CC1=O` (stereo not given), the IC50 in the data set with A549 (setting [2]) is no less than 50 µM; in the data set on MCF7 (setting [3]), no less than 50 µM; in the data set with HUVEC (setting [4]) it was 6.8 µM; with Bel-7402 (setting [5]), no less than 50 µM.

With `Cc1ccc(C2C=CCCC2)c(O)c1O` (stereo not given), the IC50 came out at 35.6 µM with A549 (setting [2]), 32.4 µM in the data set with MCF7 (setting [3]), 27.1 µM with HUVEC (setting [4]) and 30 µM in the data set with Bel-7402 (setting [5]).

In the case of `Oc1c(C2C=CCCC2)ccc(C2C=CCCC2)c1O` (stereo not given), the IC50 was no less than 50 µM in the data set on A549 (setting [2]), no less than 50 µM in the data set on MCF7 (setting [3]), 28.8 µM with HUVEC (setting [4]) and no less than 50 µM in the data set with Bel-7402 (setting [5]).

Take `Cc1c(O)c(C2C=CCCC2)cc(C2C=CCCC2)c1O` (stereo not given): the IC50 in the data set on A549 (setting [2]) was no less than 50 µM; with MCF7 (setting [3]) it was no less than 50 µM; with HUVEC (setting [4]), 33 µM; in the data set on Bel-7402 (setting [5]), no less than 50 µM.

As for `Oc1ccccc1C1C=CCCC1` (stereo not given), the IC50 in the data set on A549 (setting [2]) was no less than 50 µM; in the data set with MCF7 (setting [3]) it was no less than 50 µM; in the data set with HUVEC (setting [4]), 31.5 µM; in the data set on Bel-7402 (setting [5]), no less than 50 µM.

As for `CC(C)(C)c1cc2c(cc1O)C1CCCCC1O2` (stereo not given), the IC50 with A549 (setting [2]) is no less than 50 µM; with MCF7 (setting [3]), no less than 50 µM; with HUVEC (setting [4]) it was 22.4 µM; in the data set with Bel-7402 (setting [5]) it was no less than 50 µM.

As to `Oc1cccc2c1C1CCCCC1O2` (stereo not given), the IC50 entry in the data set with A549 (a549), with MCF7 (mcf7), with HUVEC (huvec) and in the data set with Bel-7402 (bel-7402) was “Not Active” each time. The CC50 entry in data set [1] is given as “Not Active”.

As to `COc1cccc2c1C(=O)c1c(O)c3c(c(O)c1C2=O)C[C@@](O)(C(=O)CO)C[C@@H]3O[C@H]1C[C@H](N)[C@H](O)[C@H](C)O1` [DOXORUBICIN], the IC50 in the data set with Bel-7402 (setting [5]) was determined as 0.58 µM.

In the case of `Cc1c(O)ccc(C2C=CCCC2)c1O` (stereo not given), the IC50 result with A549 (a549), in the data set on MCF7 (mcf7), in the data set with HUVEC (huvec) and with Bel-7402 (bel-7402) was “Not Active” in each case. Also, the CC50 entry in data set [1] is “Not Active”.

For the compound `Cc1cc(O)c(O)cc1C1CCCCC1`, the IC50 with A549 (setting [2]) is 27.7 µM; with MCF7 (setting [3]), 31.1 µM; in the data set with HUVEC (setting [4]), 8.3 µM; in the data set on Bel-7402 (setting [5]), 22.7 µM.

For `O=C1C=C(C2CCCCC2)C(=O)C=C1C1CCCCC1`, the 50% inhibitory concentration (IC50) is 31.9 µM in the data set with A549 (setting [2]), no less than 50 µM in the data set with MCF7 (setting [3]), 7.8 µM with HUVEC (setting [4]) and 31.3 µM in the data set with Bel-7402 (setting [5]).

`CC(C)(C)c1cc(O)c(C2CCCCC2)cc1O`: the IC50 in the data set with A549 (setting [2]) is 36.3 µM; in the data set on MCF7 (setting [3]), no less than 50 µM; with HUVEC (setting [4]), 7.4 µM; with Bel-7402 (setting [5]), 30.3 µM.

In the case of `Cc1cc(O)c(O)cc1C1C=CCCC1` (stereo not given), the IC50 in the data set with A549 (setting [2]) was found to be 9.5 µM; in the data set with MCF7 (setting [3]), 26.4 µM; in the data set with HUVEC (setting [4]), 4.7 µM; with Bel-7402 (setting [5]), 8.5 µM.

Take `Oc1cc(C2C=CCCC2)c(O)cc1C1C=CCCC1` (stereo not given): the IC50 is no less than 50 µM with A549 (setting [2]), no less than 50 µM in the data set with MCF7 (setting [3]), 2 µM in the data set on HUVEC (setting [4]) and no less than 50 µM in the data set on Bel-7402 (setting [5]).

Consider `CO[C@@H]1[C@H](OC(=O)NC(=O)CCl)CCC2(CO2)[C@H]1[C@@]1(C)O[C@@H]1CC=C(C)C` (single isomer, unassigned) [O-CHLOROACETYLCARBAMOYLFUMAGILLOL], for which the IC50 with A549 (setting [2]) is 50 µM; in the data set with MCF7 (setting [3]), no less than 50 µM; in the data set with HUVEC (setting [4]), 0.0089 µM; in the data set with Bel-7402 (setting [5]), no less than 50 µM.

Take `Cc1cc(O)c(O)c(C2C=CCCC2)c1` (stereo not given): the IC50 was 34.4 µM in the data set on A549 (setting [2]), no less than 50 µM in the data set on MCF7 (setting [3]), 15.3 µM in the data set on HUVEC (setting [4]) and 26.9 µM in the data set with Bel-7402 (setting [5]).

Consider `O=C1C=C(C2C=CCCC2)C(=O)C=C1C1C=CCCC1` (stereo not given), for which the IC50 was no less than 50 µM in the data set on A549 (setting [2]), no less than 50 µM in the data set on MCF7 (setting [3]), 6.2 µM in the data set with HUVEC (setting [4]) and no less than 50 µM in the data set with Bel-7402 (setting [5]).

Regarding `Oc1c(C2C=CCCC2)ccc2ccccc12` (stereo not given), the IC50 was no less than 50 µM with A549 (setting [2]), no less than 50 µM with MCF7 (setting [3]), 22 µM in the data set on HUVEC (setting [4]) and no less than 50 µM with Bel-7402 (setting [5]).

Take `CC(C)(C)c1cc(O)c(C2C=CCCC2)cc1O` (stereo not given): the IC50 in the data set with A549 (setting [2]) is no less than 50 µM; in the data set on MCF7 (setting [3]) it was no less than 50 µM; in the data set on HUVEC (setting [4]), 1.4 µM; in the data set with Bel-7402 (setting [5]) it was no less than 50 µM.

`CC(C)(C)c1cc(O)c(O)c(C2C=CCCC2)c1` (stereo not given): the IC50 was no less than 50 µM in the data set with A549 (setting [2]), no less than 50 µM in the data set with MCF7 (setting [3]), 10 µM in the data set with HUVEC (setting [4]) and no less than 50 µM in the data set on Bel-7402 (setting [5]).
